In ChEMBL document CHEMBL4402600, “Discovery of a Dual Tubulin Polymerization and Cell Division Cycle 20 Homologue Inhibitor via Structural Modification on Apcin” (J Med Chem, 2020):
Active and inactive are the calls of the source. The calls are words filed in the database; no cut-off is given here.

Legend:
[1] = test system: Caov-3 cell line; assay: Cytotoxicity in human Caov3 cells assessed as reduction in cell viability incubated for 48 hrs by MTT assay; type: functional, cell-based; conditions: Caov-3, 48 h
Summary of the method: (§1)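 Cells grown at 37°C, 5% CO₂ (HepG2, OVCAR-3, Caov-3 in DMEM + 10% FBS; A549, HeLa, A375, MCF-7 in RPMI 1640 + 10% FBS). Seeded at 4-5×10³/well in triplicate, adhered overnight, exposed to 0.03–300 μM (DMSO <0.1%) for 48 h. MTT added for 4 h, formazan dissolved in DMSO, absorbance read. IC50 from dose–response curves, mean ± SD of at least three independent experiments.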

[2] = test system: HepG2; assay: Inhibition of cell invasion in human HepG2 cells assessed as retardation of cell penetration through matrigel-coated membranes at 0.3 uM incubated for 48 hrs; type: functional, cell-based
Summary of the method: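 HepG2 cells treated with compound or DMSO seeded in upper Transwell chamber in serum-free medium with Matrigel; complete medium in lower chamber. After 48 h at 37°C, 5% CO₂, invaded cells crystal-violet stained and photographed.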

[3] = test system: A549; assay: Cytotoxicity in human A549 cells assessed as reduction in cell viability incubated for 48 hrs by MTT assay; type: functional, cell-based; conditions: A549, 48 h; summary of the method: as §1
[4] = test system: HepG2; assay: Inhibition of mitotic exit in human HepG2 cells assessed as increase in nuclear phosphohistone H3 levels incubated for 48 hrs by immunofluorescence assay; type: functional, cell-based
Summary of the method: (§2)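 HepG2 seeded at 4×10³/well, overnight adhesion, treated 48 h. Fixed 15 min in 4% formaldehyde, permeabilized with Triton X-100, BSA-blocked, anti-phospho-histone H3 (Ser10) at 4°C overnight, fluorescent anti-rabbit secondary, DAPI counterstain. Fluorescence read relative to DMSO control; PHH3-positive cells counted in random fields as % of total. At least two experiments.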

[5] = test system: MCF7; assay: Cytotoxicity in human MCF7 cells assessed as reduction in cell viability incubated for 48 hrs by MTT assay; type: functional, cell-based; conditions: MCF7, 48 h; summary of the method: as §1
[6] = test system: HepG2; assay: Induction of apoptosis in human HepG2 cells assessed as early apoptotic cells level at 0.3 uM incubated for 24 hrs by Annexin V-FITC/PI staining based flow cytometry (reference value: 4.02%); type: functional
[7] = test system: HepG2; assay: Inhibition of cell migration in human HepG2 cells incubated for 48 hrs by wound healing assay; type: functional, cell-based
Summary of the method: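 HepG2 seeded at 15×10⁴/well in triplicate overnight. Confluent monolayers scratched with a pipette tip, PBS-washed, medium with 0.3 μM compound added. Wounds photographed at 0, 24, 48, 72 h; wound area measured by image analysis. At least two separate experiments.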

[8] = test system: HepG2; assay: Induction of apoptosis in human HepG2 cells assessed as increase in cleaved PARP level at 0.03 to 0.3 uM incubated for 48 hrs by Western blot analysis; type: functional, cell-based
Summary of the method: (§3)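 HepG2 cells treated 48 h. Lysates in RIPA buffer with protease/phosphatase inhibitors; 25 μg protein run on SDS-PAGE, transferred to PVDF, blocked in 5% milk/TBST, primary antibodies overnight at 4°C (caspase-3, cleaved caspase-3, cleaved PARP), HRP secondary 1 h at room temperature, ECL detection; densitometry quantified.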

[9] = test system: HepG2; assay: Induction of apoptosis in human HepG2 cells assessed as viable cells level at 0.3 uM incubated for 24 hrs by Annexin V-FITC/PI staining based flow cytometry (reference value: 89.38%); type: functional
[10] = test system: HeLa; assay: Cytotoxicity in human HeLa cells assessed as reduction in cell viability incubated for 48 hrs by MTT assay; type: functional, cell-based; summary of the method: as §1
[11] = target: T1, Tubulin (Homo sapiens) (UniProt P68371+Q9H4B7+P0DPH7+P68366+Q13509+Q71U36+P04350+Q3ZCM7+P07437+P68363+Q9BQE3+Q6PEY2+Q13885+Q9BVA1+Q9BUF5); assay: Inhibition of tubulin polymerization in human HepG2 cells assessed as disruption of microtubule organization in cytosol at 0.3 uM incubated for 48 hrs by immunofluorescent staining; type: cell-based
Summary of the method: (§4)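 HepG2 treated 48 h (vehicle 0.1% DMSO; 0.3 μM paclitaxel reference). Fixed in formaldehyde, permeabilized with Triton X-100, BSA-blocked, anti-α-tubulin overnight at 4°C, fluorescent secondary, DAPI counterstain; imaged for microtubule network and chromosome morphology.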

[12] = target: T2, Cell division cycle protein 20 homolog (Homo sapiens, UniProt Q12834); assay: Binding affinity to CDC20 (unknown origin) by SPR analysis
Summary of the method: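 Recombinant human Cdc20 (>95% pure) coupled by EDC/NHS to an acid-coupling chip; PBS pH 7.4 running buffer. Compounds injected as a gradient dilution series starting at 200 μM, 120-140 s association, 160 s dissociation. Steady-state values plotted against concentration; K_D from a one-to-one / single-site model.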

[13] = test system: HepG2; assay: Cytotoxicity in human HepG2 cells assessed as reduction in cell viability incubated for 48 hrs by MTT assay; type: functional, cell-based; conditions: HepG2, 48 h; summary of the method: as §1
[14] = test system: HepG2; assay: Induction of apoptosis in human HepG2 cells assessed as necrotic cells level at 0.3 uM incubated for 24 hrs by Annexin V-FITC/PI staining based flow cytometry (reference value: 1.48%); type: functional
[15] = test system: HepG2; assay: Inhibition of mitotic exit in human HepG2 cells assessed as increase in nuclear phosphohistone H3 levels at 0.03 to 0.3 uM incubated for 48 hrs by Western blot analysis relative to control; type: functional, cell-based
[16] = target: Tubulin (Sus scrofa) (UniProt P02554+P02550); assay: Inhibition of porcine brain tubulin polymerization assessed as reduction in rate and extent of tubulin assembly measured at 37 degC every 30 secs for 60 mins by fluorescence based assay
[17] = target: T1, Tubulin (Homo sapiens); assay: Inhibition of tubulin polymerization in human HepG2 cells assessed as condensed chromosome formation at 0.3 uM incubated for 48 hrs by immunofluorescent staining; type: cell-based; summary of the method: as §4
[18] = test system: OVCAR-3; assay: Cytotoxicity in human OVCAR3 cells assessed as reduction in cell viability incubated for 48 hrs by MTT assay; type: functional, cell-based; conditions: OVCAR-3, 48 h; summary of the method: as §1
[19] = test system: HepG2; assay: Induction of apoptosis in human HepG2 cells assessed as late apoptotic cells level at 0.3 uM incubated for 24 hrs by Annexin V-FITC/PI staining based flow cytometry (reference value: 5.12%); type: functional
[20] = test system: HepG2; assay: Inhibition of mitotic exit in human HepG2 cells assessed as increase in nuclear phosphohistone H3 levels at 100 uM incubated for 48 hrs by immunofluorescence assay relative to control; type: functional; design: scale not given: the % may be the effect or the level left; summary of the method: as §2
[21] = test system: A-375; assay: Cytotoxicity in human A375 cells assessed as reduction in cell viability incubated for 48 hrs by MTT assay; type: functional, cell-based; conditions: A-375, 48 h; summary of the method: as §1
[22] = test system: HepG2; assay: Induction of apoptosis in human HepG2 cells assessed as increase in cleaved caspase-3 level at 0.03 to 0.3 uM incubated for 48 hrs by Western blot analysis; type: functional, cell-based; summary of the method: as §3
[23] = test system: HepG2; assay: Induction of apoptosis in human HepG2 cells assessed as viable cells level at 300 uM incubated for 24 hrs by Annexin V-FITC/PI staining based flow cytometry (reference value: 89.38%); type: functional
[24] = test system: HepG2; assay: Induction of apoptosis in human HepG2 cells assessed as necrotic cells level at 300 uM incubated for 24 hrs by Annexin V-FITC/PI staining based flow cytometry (reference value: 1.48%); type: functional
[25] = test system: HepG2; assay: Induction of apoptosis in human HepG2 cells assessed as late apoptotic cells level at 300 uM incubated for 24 hrs by Annexin V-FITC/PI staining based flow cytometry (reference value: 5.12%); type: functional
[26] = test system: HepG2; assay: Induction of apoptosis in human HepG2 cells assessed as viable cells level at 100 uM incubated for 24 hrs by Annexin V-FITC/PI staining based flow cytometry (reference value: 89.38%); type: functional
[27] = test system: HepG2; assay: Inhibition of mitotic exit in human HepG2 cells assessed as increase in nuclear phosphohistone H3 levels at 10 to 100 uM incubated for 48 hrs by relative to control
[28] = test system: HepG2; assay: Induction of apoptosis in human HepG2 cells assessed as necrotic cells level at 100 uM incubated for 24 hrs by Annexin V-FITC/PI staining based flow cytometry (reference value: 1.48%); type: functional
[29] = target: T2, Cell division cycle protein 20 homolog; assay: Inhibition of CDC20 in human HepG2 cells assessed as increase in Bim protein levels at 100 uM incubated for 48 hrs by Western blot Analysis; type: cell-based
Summary of the method: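 HepG2 lysates in RIPA buffer with protease/phosphatase inhibitors; 25 μg protein by SDS-PAGE/PVDF, blocked in 5% milk/TBST, primary antibodies overnight at 4°C (Cyclin A2, Cyclin B1, Bim, Aurora A, Skp2), HRP secondary 1 h at room temperature, ECL; bands quantified by densitometry.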

[30] = test system: HepG2; assay: Induction of apoptosis in human HepG2 cells assessed as early apoptotic cells level at 300 uM incubated for 24 hrs by Annexin V-FITC/PI staining based flow cytometry (reference value: 4.02%); type: functional
[31] = test system: HepG2; assay: Induction of apoptosis in human HepG2 cells assessed as late apoptotic cells level at 100 uM incubated for 24 hrs by Annexin V-FITC/PI staining based flow cytometry (reference value: 5.12%); type: functional
[32] = test system: HepG2; assay: Induction of apoptosis in human HepG2 cells assessed as early apoptotic cells level at 100 uM incubated for 24 hrs by Annexin V-FITC/PI staining based flow cytometry (reference value: 4.02%); type: functional
[33] = test system: HepG2; assay: Induction of apoptosis in human HepG2 cells assessed as increase in cleaved PARP level at 30 to 100 uM incubated for 48 hrs by Western blot analysis; type: functional, cell-based; summary of the method: as §3
[34] = test system: HepG2; assay: Induction of apoptosis in human HepG2 cells assessed as increase in cleaved caspase-3 level at 30 to 100 uM incubated for 48 hrs by Western blot analysis; type: functional, cell-based; summary of the method: as §3

T2 sequence (Q12834 whole entry): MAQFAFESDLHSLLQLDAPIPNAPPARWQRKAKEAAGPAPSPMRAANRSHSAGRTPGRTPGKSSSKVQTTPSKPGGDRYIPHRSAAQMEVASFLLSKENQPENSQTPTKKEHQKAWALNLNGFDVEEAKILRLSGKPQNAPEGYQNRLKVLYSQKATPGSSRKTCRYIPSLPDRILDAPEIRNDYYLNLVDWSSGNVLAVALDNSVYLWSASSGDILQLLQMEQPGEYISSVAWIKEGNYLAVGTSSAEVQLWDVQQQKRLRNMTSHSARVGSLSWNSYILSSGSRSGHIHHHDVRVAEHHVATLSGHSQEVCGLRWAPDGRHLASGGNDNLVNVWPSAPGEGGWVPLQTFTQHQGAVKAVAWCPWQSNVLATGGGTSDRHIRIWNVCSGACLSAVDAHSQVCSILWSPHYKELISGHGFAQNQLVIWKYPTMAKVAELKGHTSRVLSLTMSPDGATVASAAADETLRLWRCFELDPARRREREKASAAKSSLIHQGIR
Tubulin (Sus scrofa), sequence (P02550 whole entry, looked up): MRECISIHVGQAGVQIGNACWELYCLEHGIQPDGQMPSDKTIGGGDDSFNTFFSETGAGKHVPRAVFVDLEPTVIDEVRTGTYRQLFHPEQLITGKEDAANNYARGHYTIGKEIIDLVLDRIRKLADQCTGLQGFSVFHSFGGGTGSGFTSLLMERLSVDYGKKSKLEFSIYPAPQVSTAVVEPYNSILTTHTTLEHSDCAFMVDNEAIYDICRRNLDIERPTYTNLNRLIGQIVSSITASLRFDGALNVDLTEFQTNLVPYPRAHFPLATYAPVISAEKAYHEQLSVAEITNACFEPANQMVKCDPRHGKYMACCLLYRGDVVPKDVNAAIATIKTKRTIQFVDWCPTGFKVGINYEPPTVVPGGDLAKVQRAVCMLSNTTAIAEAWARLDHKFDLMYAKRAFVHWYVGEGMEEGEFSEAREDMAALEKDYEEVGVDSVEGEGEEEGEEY
Tubulin (Sus scrofa), sequence (P02554 whole entry, looked up): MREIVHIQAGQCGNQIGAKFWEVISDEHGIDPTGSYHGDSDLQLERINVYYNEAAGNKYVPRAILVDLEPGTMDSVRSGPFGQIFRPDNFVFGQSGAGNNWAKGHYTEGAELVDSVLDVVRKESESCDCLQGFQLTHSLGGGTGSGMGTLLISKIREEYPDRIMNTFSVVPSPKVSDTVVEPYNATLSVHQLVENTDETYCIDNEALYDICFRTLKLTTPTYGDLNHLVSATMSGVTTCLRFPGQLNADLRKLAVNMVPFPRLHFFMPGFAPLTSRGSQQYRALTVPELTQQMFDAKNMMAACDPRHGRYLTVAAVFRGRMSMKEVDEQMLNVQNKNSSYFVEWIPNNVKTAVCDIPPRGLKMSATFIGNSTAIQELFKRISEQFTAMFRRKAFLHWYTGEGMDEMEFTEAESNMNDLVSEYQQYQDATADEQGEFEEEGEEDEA

Nc1nc(F)nc2c1ncn2C(NC(=O)OCCN1CCOCC1)C(Cl)(Cl)Cl (stereo not drawn)
IC50 [1]: 1500 nM
inhibition [2]: Active
IC50 [3]: 1500 nM
Activity [4]: Dose-dependent effect
IC50 [5]: 200 nM
Activity [6]: 37.35%
inhibition [7]: Dose-dependent effect
Activity [8]: Active
Activity [9]: 57.7%
IC50 [10]: 300 nM
inhibition [11]: Active
Kd [12]: 119000 nM
IC50 [13]: 600 nM
Activity [14]: 0.24%
Activity [15]: Active
inhibition [16]: Dose-dependent effect
inhibition [17]: Active
IC50 [18]: 1700 nM
Activity [19]: 4.71%
Activity [20]: 10%
IC50 [21]: 700 nM
Activity [22]: Active

Cc1ncc([N+](=O)[O-])n1CCOC(=O)NC(Nc1ncccn1)C(Cl)(Cl)Cl (stereo not drawn)
IC50 [1]: > 300000 nM
IC50 [3]: > 300000 nM
Activity [4]: Dose-dependent effect
IC50 [5]: > 300000 nM
Activity [23]: 6.82%
Activity [24]: 0.73%
IC50 [10]: 221000 nM
Activity [25]: 30.02%
Activity [26]: 82.91%
fold change (FC) [27]: 2.2
Kd [12]: 123000 nM
IC50 [13]: > 300000 nM
Activity [28]: 2.39%
inhibition [29]: Active
Activity [30]: 62.43%
Activity [31]: 6.85%
Activity [32]: 7.85%
Activity [33]: Active
IC50 [18]: > 300000 nM
Activity [34]: Active
IC50 [21]: 193000 nM
